CHO parental Ca – counter-screen: ATP calcium response change in parental CHO cells. 330,000 compounds, 0.63% hits. parental CHO-K1, ATP-induced calcium, Fluo-8 fluorescence. AID 463079. inhibition, % at 5.6 µM;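 active means inhibition above that plate's mean sample inhibition plus 3 SD, cut at about 26% in these data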;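 further: 0% = ATP-challenged DMSO wells and 100% = DMSO wells without ATP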
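test system = CHO parental line | reagent = ATP stimulus | measured by = intracellular calcium via Fluo-8 no-wash fluorescent dye | control set = ATP and no-ATP DMSO wells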
OX1R antag-1 – antagonists of human orexin 1 receptor; O43613; CHO/OX1R cells, Fluo-8 calcium fluorescence, orexin A; inhibition, % at 5 µM; 330,000 compounds, 0.43% hits;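 active means inhibition above its plate's threshold, mean inhibition of all tested compounds on the plate plus 3 SD, cut at about 37% in these data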;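 further: 0% = orexin A challenge wells and 100% = SB-334867-A antagonist wells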
Target sequence (O43613 whole entry, looked up): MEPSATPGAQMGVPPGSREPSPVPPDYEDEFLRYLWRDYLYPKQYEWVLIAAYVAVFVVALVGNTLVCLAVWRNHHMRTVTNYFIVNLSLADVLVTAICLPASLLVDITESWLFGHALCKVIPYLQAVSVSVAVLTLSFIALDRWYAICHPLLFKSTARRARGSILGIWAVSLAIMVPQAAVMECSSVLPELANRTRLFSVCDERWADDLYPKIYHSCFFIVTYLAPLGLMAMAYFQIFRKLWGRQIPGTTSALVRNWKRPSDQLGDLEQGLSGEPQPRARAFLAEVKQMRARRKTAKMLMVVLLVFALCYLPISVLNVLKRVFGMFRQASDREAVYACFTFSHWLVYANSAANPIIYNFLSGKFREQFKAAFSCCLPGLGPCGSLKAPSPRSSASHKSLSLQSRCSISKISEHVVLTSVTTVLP
GPR7 antagonist – antagonists of human GPR7 (neuropeptides B/W receptor 1) | GPR7-expressing cells, fluorescence antagonist assay | P48145 | inhibition, % at 4.4 µM | AID 1861 | 290,000 compounds, 1.1% hits; in the data active means inhibition above about 16%, passing the limit was not always enough;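 further: cells stimulated with the agonist NPW; 0% = agonist with vehicle and 100% = vehicle without agonist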
GalR3 antagonist – human GalR3 antagonism. O60755. HEK293 GalR3-CNG cAMP membrane potential fluorescence; galR3 body fused to GalR1 C-terminus. 360,000 compounds, 0.44% hits. AID 651719. inhibition, % at 3 µM;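 active means inhibition above the screen-wide average plus 3 SD, cut at about 13% in these data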;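 further: forskolin and galanin both at EC90 stimulate the cells; cAMP rise reported by CNG channel membrane potential dye signal; 0% = forskolin plus galanin with DMSO and 100% = forskolin alone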
OX1R antag-2 – antagonists of human orexin 1 receptor (OX1R); inhibition, % at 6.6 µM; OX1R-expressing cells, FRET antagonist read-out; 330,000 compounds, 1.8% hits; in the data active means inhibition mostly above about 38%, no sharp cut-off; inactive means mostly below about 40%;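 further: 0% = agonist challenge alone and 100% = reference antagonist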
GalR3 antag conf – GalR3 (human) antagonism, confirmation; AID 652245; HEK293 GalR3 CNG cAMP biosensor, membrane potential fluorescence; galR3 fused to GalR1 carboxy tail; challenged with forskolin and galanin at EC90; inhibition, % at 3 µM; 1,600 compounds, 59% hits; shares compounds with GalR3 antagonist;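 active means inhibition above the primary screen's cutoff, the mean inhibition of all screened compounds plus 3 SD, cut at about 13% in these data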;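 further: 0% = forskolin plus galanin and 100% = forskolin alone with DMSO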
CNG parental – counter-screen for GalR3 antagonists: nonspecific agonists in parental HEK-CNG cells | shares compounds with GalR3 antagonist | HEK293-CNG parental cells, cAMP membrane potential fluorescence; normalised: DMSO wells 0%, forskolin wells 100% | activation, % at 3 µM | 1,600 compounds, 10% hits | AID 652268; in the data active means activation above about 1.3%
* = called active by the depositor; . = no result shown. In the library only some 3.1% were active in any assay of this set; here they are far more common.

SMILES	CHO parental Ca	OX1R antag-1	GPR7 antagonist	GalR3 antagonist	OX1R antag-2	GalR3 antag conf	CNG parental
C[C@@]12CCC[C@@](C)(C(=O)O)C1CC[C@@]13C[C@@H](NCc4ccccc4)[C@@](C)(CCC12)C3 (stereo partly specified)	-7	-13	.	-1	4	.	.
Fc1cc2ncn(Cc3ccccc3)c2cc1F	-13	-18	-7	.	11	2	0
COc1nnc(-c2ccc(N3CCCCC3)c(NC(=O)COc3ccccc3)c2)c2ccccc12	.	.	.	-3	.	.	.
CCOc1ccc(NS(=O)(=O)c2ccc3c(c2)CCN3C(C)=O)cc1	-8	-34	-2	-10	-8	.	.
COc1ccc(CNC(=O)CCNC(=O)c2ccco2)cc1OC	.	.	.	-2	.	.	.
C/C(=N/NC(=O)C(C)n1nc(C)c([N+](=O)[O-])c1C)c1ccc(OCC(N)=O)cc1 (stereo unspecified)	-21	-38	-16	2	18	.	.
COC(=O)c1ccc(COc2ccccc2/C=N/NC(=O)c2cccnc2)cc1	-18	-24	7	13*	23	5	1
O=C(/C=C/c1ccc(Br)cc1)c1ccc(NC(=O)c2ccco2)cc1	-21	-9	8	-3	38	.	.
CN1C(=O)[C@@]2(C3=C(CCCC3=O)OC3=C2C(=O)OC2(CCCCC2)C3)c2ccccc21	.	.	.	2	.	.	.
O[C@@H]1CN(C2CCCCC2)CC[C@H]1N1CCN(CCc2ccccc2)CC1	-13	-15	-8	.	-1	.	.
CCCN1C(=O)c2[nH]nc(-c3cc(Cl)c(C)cc3O)c2C1c1ccc(O)c(OC)c1 (stereo unspecified)	-25	-23	-9	20*	13	4	0
O=S(=O)(c1cc(F)ccc1F)N1CCN2CCCC2C1 (stereo unspecified)	-3	-4	-7	-8	15	.	.
c1ccc(Cn2cnc3ccccc32)cc1	-14	17	10	-3	0	.	.
CCOC(=O)C1CCN(C(=O)Cc2cccc3ccccc23)CC1	-7	-28	3	16*	23	0	0
CCCCCCCCn1c2c(c(=N)c3ccccc31)CCC2	.	.	67*	44*	.	62*	11*
COC(=O)c1c(-c2ccc(OC)cc2)sc2cc3c(cc12)OCO3	-20	-27	.	13*	-4	18*	0
CCOc1ccc(NC(=O)c2ccc(CN3CCc4ccccc4C3)cc2)cc1	-12	-22	18	103*	-10	108*	0
CCSc1nsc(NC(=O)Nc2ccccc2F)n1	20	4	1	-14	34	.	.
Cc1cc2ccccn2c1C(=O)Nc1cccc(Cl)c1	-21	-48	-12	13*	16	11	0
O=C(Nc1ccc2c(c1)OCO2)c1ccc2sc([C@@H]3O[C@H](CO)[C@@H](O)[C@H]3O)nc2c1	.	.	.	-6	.	.	.
O=C(Cn1nc(C(=O)O)c2ccccc2c1=O)Nc1cccc(S(=O)(=O)N2CCCCC2)c1	25	60*	.	13*	28	58*	-1
Cc1cc[n+](CC[n+]2ccc(C)cc2)cc1	7	-14	.	-8	15	.	.
Cc1ccc(N2C(=O)C3C4C=CC(CNC(=S)Nc5ccc(F)cc5)(O4)C3C2=O)cc1 (stereo unspecified)	-8	-23	-4	-1	16	.	.
COc1cc(CC2COC(=O)C2(O)Cc2ccc(O)c(OC)c2)ccc1O (stereo unspecified)	12	1	.	48*	16	9	0
CC(CCc1ccc(O)cc1)NCc1ccc(Br)cc1 (stereo unspecified)	-4	-4	5	31*	-1	58*	1
SMILES	CHO parental Ca	OX1R antag-1	GPR7 antagonist	GalR3 antagonist	OX1R antag-2	GalR3 antag conf	CNG parental
COc1ccc(NC(=S)N2CCCC2)cc1	-2	3	0	-2	2	.	.
COc1ccccc1NC(=O)COC(=O)/C=C/c1ccc(OC)c(OC)c1	-28	-33	.	-4	10	.	.
CC(=O)Nc1ccc(NC(=O)Nc2ccccc2C)cc1	-2	1	-5	7	-1	.	.
Cc1cc(=O)[nH]c2ccc(S(=O)(=O)NC3CCCCC3)cc12	-4	-30	-4	13*	8	38*	0
Cn1cc(S(=O)(=O)N2CCc3ccccc32)cc1C(=O)NC1CCCCC1	-5	-12	-13	.	8	.	.
C=CCN=C1NC(c2ccc(F)cc2)C(C(=O)OC)=C(C)N1Cc1ccccc1C(F)(F)F (stereo unspecified)	.	.	.	-9	.	.	.
O=C(NC1CCN(Cc2ccccc2)CC1)c1ccc(S(=O)(=O)NCc2ccco2)cc1	-5	-6	1	63*	27	52*	0
CNC(=O)NC(=O)CSc1ccc(S(=O)(=O)N2CCOCC2)cn1	-1	-18	.	-2	7	.	.
CCOC(=O)c1cc[n+](CC(=O)c2ccc(F)cc2)cc1	-13	-15	0	15*	13	3	0
COc1ccc(CCNc2ncnc3sc(C)cc23)cc1OC	.	.	13	86*	.	110*	0
Cc1cnc(C=O)c2cccc([N+](=O)[O-])c12	.	.	.	34*	.	14*	0
COc1cc2c(cc1OC)C(c1ccc(C)cc1)NC(=O)C2 (stereo unspecified)	.	.	-14	14*	.	3	0
Cc1ccccc1CC(=O)Nc1cccc(S(=O)(=O)N2CCCC2)c1	-18	-1	.	-2	11	.	.
CCN(Cc1ccccc1)c1ccc(/C=N/NC(=O)c2cccc(S(=O)(=O)N3CCOCC3)c2)cc1	2	9	-7	24*	40	89*	-2
Cc1[nH]c(=O)[nH]c(=O)c1/C=N/NC(=O)[C@H](C)NC(=O)OC(C)(C)C	-9	-2	-9	.	20	1	0
CCOc1ccc(Br)cc1C(=S)N1CCCC1	-6	-15	-12	-7	20	.	.
Nc1cc(-c2ccc(Br)cc2)nn1Cc1ccccc1	.	.	1	61*	.	103*	-1
O=C(O)c1ccc(NC(=O)c2cccc(N3C(=O)C4C5CCC(C5)C4C3=O)c2)cc1 (stereo unspecified)	5	2	10	-2	2	.	.
CC(=O)c1ccc(CCCCc2ccc(C(C)=O)cc2)cc1	.	.	.	-9	.	.	.
COc1cccc(C2N(c3ccccc3)CCN2c2ccccc2)c1OC	-17	-1	-10	14*	18	9	0
S=C(Nc1cccc(Cl)c1Cl)NC1CCN(Cc2ccccc2)CC1	.	.	0	-6	.	.	.
